For assay [1], the target named is T1, Toll-like receptor 9 (Mus musculus) (UniProt Q9EQU3).
T1 sequence (whole entry): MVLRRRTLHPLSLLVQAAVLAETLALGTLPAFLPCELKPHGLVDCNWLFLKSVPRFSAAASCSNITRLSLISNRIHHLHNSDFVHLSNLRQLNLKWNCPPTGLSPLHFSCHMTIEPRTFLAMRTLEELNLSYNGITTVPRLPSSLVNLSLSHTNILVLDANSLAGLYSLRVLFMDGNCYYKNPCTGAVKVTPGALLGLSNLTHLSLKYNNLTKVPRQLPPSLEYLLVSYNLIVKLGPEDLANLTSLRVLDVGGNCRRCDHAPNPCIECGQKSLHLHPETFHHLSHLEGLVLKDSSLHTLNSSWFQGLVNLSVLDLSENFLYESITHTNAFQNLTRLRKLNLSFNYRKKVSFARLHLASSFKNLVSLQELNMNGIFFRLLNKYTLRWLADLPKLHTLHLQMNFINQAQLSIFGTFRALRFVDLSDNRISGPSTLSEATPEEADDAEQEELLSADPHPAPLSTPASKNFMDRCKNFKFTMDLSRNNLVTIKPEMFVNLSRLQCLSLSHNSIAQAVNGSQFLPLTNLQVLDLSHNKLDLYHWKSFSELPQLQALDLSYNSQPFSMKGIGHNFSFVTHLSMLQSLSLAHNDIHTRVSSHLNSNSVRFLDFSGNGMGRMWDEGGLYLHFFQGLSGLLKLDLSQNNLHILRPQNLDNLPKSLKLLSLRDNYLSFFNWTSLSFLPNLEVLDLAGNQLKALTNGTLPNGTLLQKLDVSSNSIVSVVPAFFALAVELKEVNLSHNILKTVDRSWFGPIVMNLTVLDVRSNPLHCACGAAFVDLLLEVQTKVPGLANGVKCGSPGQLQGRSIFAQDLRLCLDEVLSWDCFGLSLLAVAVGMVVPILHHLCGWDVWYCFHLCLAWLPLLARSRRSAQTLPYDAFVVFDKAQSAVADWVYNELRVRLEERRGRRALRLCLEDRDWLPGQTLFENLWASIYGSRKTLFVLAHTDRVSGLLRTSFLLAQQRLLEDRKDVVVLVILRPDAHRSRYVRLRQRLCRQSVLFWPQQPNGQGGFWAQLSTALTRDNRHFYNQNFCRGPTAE
Kind of assay: Induction of TLR9-mediated IL12 production in C57BL/6 mouse spleen cells after 24 hrs by ELISA. It is filed as cell-based. The method in brief:
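C57BL/6 mouse spleen cells were cultured with agonists at 0.1, 0.3, 1, 3 and 10 μg/mL for 24 h. Secreted IL-12 and IL-6 in the supernatants were measured by ELISA. Values are averages of triplicate wells from one representative of at least two independent experiments.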

Assay [2] deals with T2, Toll-like receptor 9 (Homo sapiens) (UniProt Q9NR96).
T2 sequence (whole entry): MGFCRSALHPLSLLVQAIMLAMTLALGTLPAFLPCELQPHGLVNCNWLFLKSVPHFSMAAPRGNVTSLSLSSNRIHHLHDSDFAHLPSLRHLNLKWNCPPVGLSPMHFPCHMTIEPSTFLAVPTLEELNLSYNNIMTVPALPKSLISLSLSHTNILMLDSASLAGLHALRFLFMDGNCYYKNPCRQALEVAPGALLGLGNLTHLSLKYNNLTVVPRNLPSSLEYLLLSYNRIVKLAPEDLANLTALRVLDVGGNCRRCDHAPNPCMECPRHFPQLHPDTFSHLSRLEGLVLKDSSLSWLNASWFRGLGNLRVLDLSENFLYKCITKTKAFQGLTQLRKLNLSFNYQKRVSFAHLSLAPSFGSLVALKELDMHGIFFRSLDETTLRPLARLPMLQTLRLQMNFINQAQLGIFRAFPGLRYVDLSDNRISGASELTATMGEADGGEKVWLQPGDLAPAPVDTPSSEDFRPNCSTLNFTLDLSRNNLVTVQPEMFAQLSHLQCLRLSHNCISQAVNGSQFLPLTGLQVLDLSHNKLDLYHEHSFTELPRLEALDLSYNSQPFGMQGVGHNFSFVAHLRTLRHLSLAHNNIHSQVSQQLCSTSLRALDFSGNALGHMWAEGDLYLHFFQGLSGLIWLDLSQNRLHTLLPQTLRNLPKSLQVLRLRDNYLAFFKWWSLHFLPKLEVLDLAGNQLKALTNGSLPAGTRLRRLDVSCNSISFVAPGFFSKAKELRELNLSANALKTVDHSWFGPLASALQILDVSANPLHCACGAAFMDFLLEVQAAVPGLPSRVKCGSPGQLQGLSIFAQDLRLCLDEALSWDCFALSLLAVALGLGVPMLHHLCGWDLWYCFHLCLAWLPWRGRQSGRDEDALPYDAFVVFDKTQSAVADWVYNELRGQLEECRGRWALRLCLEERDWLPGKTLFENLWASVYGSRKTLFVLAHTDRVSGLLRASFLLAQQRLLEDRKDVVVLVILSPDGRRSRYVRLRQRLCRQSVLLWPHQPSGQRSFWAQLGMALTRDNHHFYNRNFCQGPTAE
Kind of assay: Induction of TLR9-mediated immune stimulation in human PBMC assessed as MIP1beta production at 10 ug/ml after 24 hrs by luminex multiplex assay (RVb = 0.03 +/- 0.02 ng/ml).

For assay [3], the target named is T2, Toll-like receptor 9 (Homo sapiens). Kind of assay: Induction of TLR9-mediated immune stimulation in human PBMC assessed as RANTES production at 2 ug/ml after 24 hrs by luminex multiplex assay (RVb = 0.05 +/- 0.04 ng/ml).
Assay [4] has the same target. Briefly: Induction of TLR9-mediated immune stimulation in human PBMC assessed as MIP1beta production at 2 ug/ml after 24 hrs by luminex multiplex assay (RVb = 0.03 +/- 0.02 ng/ml).
Assay [5] has the same target. Kind of assay: Induction of TLR9-mediated immune stimulation in human PBMC assessed as MCP1 production at 2 ug/ml after 24 hrs by luminex multiplex assay (RVb = 0.08 +/- 0.02 ng/ml).
Assay [6] shares this target. Kind of assay: Induction of TLR9-mediated immune stimulation in human PBMC assessed as IL2R production at 10 ug/ml after 24 hrs by luminex multiplex assay (RVb = 0.02 +/- 0.01 ng/ml).
For assay [7] the target is unchanged. Briefly: Induction of TLR9-mediated immune stimulation in human PBMC assessed as MCP1 production at 10 ug/ml after 24 hrs by luminex multiplex assay (RVb = 0.08 +/- 0.02 ng/ml).
Assay [8] shares this target. Kind of assay: Induction of TLR9-mediated immune stimulation in human PBMC assessed as IL1Ralpha production at 10 ug/ml after 24 hrs by luminex multiplex assay (RVb = 0.12 +/- 0.03 ng/ml).
The target in assay [9] is T1, Toll-like receptor 9 (Mus musculus). Kind of assay: Activation of mouse TLR9 expressed in HEK293 cells assessed as induction of NF-kappaB activity after 18 hrs by SEAP assay. Type of assay: cell-based. The method in brief:
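HEK293 cells stably expressing mouse TLR9 were grown in DMEM with 10% heat-inactivated FBS. At 80% confluence they were transiently transfected with a SEAP reporter plasmid (100 ng/well, lipofectamine) for 6 h. Medium was then replaced and agonists were added for 18 h. Supernatant SEAP was read with QuantiBlue substrate at 620-645 nm. Results are expressed as fold NF-κB activity over PBS control.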

Consider `Cc1cn([C@H]2C[C@H](OCC(O)COP(=O)(S)O[C@H]3C[C@H](n4cc(C)c(=O)[nH]c4=O)O[C@@H]3COP(=O)(S)O[C@H]3[C@@H](O)[C@H](n4ccc(N)nc4=O)O[C@@H]3COP(=O)(S)O[C@H]3[C@@H](O)[C@H](n4cnc5c(N)ncnc54)O[C@@H]3COP(=O)(S)O[C@H]3[C@@H](O)[C@H](n4cnc5c(N)ncnc54)O[C@@H]3COP(=O)(S)O[C@H]3[C@@H](O)[C@H](n4ccc(N)nc4=O)O[C@@H]3COP(=O)(S)O[C@H]3[C@@H](O)[C@H](n4ccc(N)nc4=O)O[C@@H]3COP(=O)(S)O[C@H]3[C@@H](O)[C@H](n4cnc5c(N)ncnc54)O[C@@H]3COP(=O)(S)O[C@H]3[C@@H](O)[C@H](n4ccc(N)nc4=O)O[C@@H]3COP(=O)(S)O[C@H]3[C@@H](O)[C@H](n4cnc5c(N)ncnc54)O[C@@H]3COP(=O)(S)O[C@H]3[C@@H](O)[C@H](n4ccc(N)nc4=O)O[C@@H]3COP(=O)(S)O[C@H]3[C@@H](O)[C@H](n4cnc5c(N)ncnc54)O[C@@H]3CO)[C@@H](COP(=O)(S)O[C@H]3[C@@H](O)[C@H](n4ccc(N)nc4=O)O[C@@H]3COP(=O)(S)O[C@H]3[C@@H](O)[C@H](n4cnc5c(N)ncnc54)O[C@@H]3COP(=O)(S)O[C@H]3[C@@H](O)[C@H](n4cnc5c(N)ncnc54)O[C@@H]3COP(=O)(S)O[C@H]3[C@@H](O)[C@H](n4ccc(N)nc4=O)O[C@@H]3COP(=O)(S)O[C@H]3[C@@H](O)[C@H](n4ccc(N)nc4=O)O[C@@H]3COP(=O)(S)O[C@H]3[C@@H](O)[C@H](n4cnc5c(N)ncnc54)O[C@@H]3COP(=O)(S)O[C@H]3[C@@H](O)[C@H](n4ccc(N)nc4=O)O[C@@H]3COP(=O)(S)O[C@H]3[C@@H](O)[C@H](n4cnc5c(N)ncnc54)O[C@@H]3COP(=O)(S)O[C@H]3[C@@H](O)[C@H](n4ccc(N)nc4=O)O[C@@H]3COP(=O)(S)O[C@H]3[C@@H](O)[C@H](n4cnc5c(N)ncnc54)O[C@@H]3CO)O2)c(=O)[nH]c1=O` (some centres not stated), for which the Activity entry was “Dose-dependent effect” in assay [1]; 0.15 ng/mL in assay [2]; 0.16 ng/mL in assay [3]; 0.07 ng/mL in [4]; 0.2 ng/mL in [5]; 0.07 ng/mL in assay [6]. The Activity amounted to 0.37 ng/mL in assay [7] and 33.8 ng/mL in [8].
As for `Cc1cn([C@H]2C[C@H](O[C@H]3C[C@@H](O)C[C@@H](OP(=O)(S)O[C@H]4C[C@H](n5cc(C)c(=O)[nH]c5=O)O[C@@H]4COP(=O)(S)O[C@H]4[C@@H](O)[C@H](n5ccc(N)nc5=O)O[C@@H]4COP(=O)(S)O[C@H]4C[C@H](n5cc(C)c(=O)[nH]c5=O)O[C@@H]4COP(=O)(S)O[C@H]4C[C@H](n5cc(C)c(=O)[nH]c5=O)O[C@@H]4COP(=O)(S)O[C@H]4C[C@H](n5ccc6c(=O)[nH]c(N)nc65)O[C@@H]4COP(=O)(S)O[C@H]4[C@@H](O)[C@H](n5ccc(N)nc5=O)O[C@@H]4COP(=O)(S)O[C@H]4C[C@H](n5cc(C)c(=O)[nH]c5=O)O[C@@H]4COP(=O)(S)O[C@H]4[C@@H](O)[C@H](n5cnc6c(=O)[nH]c(N)nc65)O[C@@H]4COP(=O)(S)O[C@H]4C[C@H](n5cc(C)c(=O)[nH]c5=O)O[C@@H]4COP(=O)(S)O[C@H]4[C@@H](O)[C@H](n5ccc(N)nc5=O)O[C@@H]4COP(=O)(S)O[C@H]4C[C@H](n5cc(C)c(=O)[nH]c5=O)O[C@@H]4CO)C3)[C@@H](COP(=O)(S)O[C@H]3[C@@H](O)[C@H](n4ccc(N)nc4=O)O[C@@H]3COP(=O)(S)O[C@H]3C[C@H](n4cc(C)c(=O)[nH]c4=O)O[C@@H]3COP(=O)(S)O[C@H]3C[C@H](n4cc(C)c(=O)[nH]c4=O)O[C@@H]3COP(=O)(S)O[C@H]3C[C@H](n4ccc5c(=O)[nH]c(N)nc54)O[C@@H]3COP(=O)(S)O[C@H]3[C@@H](O)[C@H](n4ccc(N)nc4=O)O[C@@H]3COP(=O)(S)O[C@H]3C[C@H](n4cc(C)c(=O)[nH]c4=O)O[C@@H]3COP(=O)(S)O[C@H]3[C@@H](O)[C@H](n4cnc5c(=O)[nH]c(N)nc54)O[C@@H]3COP(=O)(S)O[C@H]3C[C@H](n4cc(C)c(=O)[nH]c4=O)O[C@@H]3COP(=O)(S)O[C@H]3[C@@H](O)[C@H](n4ccc(N)nc4=O)O[C@@H]3COP(=O)(S)O[C@H]3C[C@H](n4cc(C)c(=O)[nH]c4=O)O[C@@H]3CO)O2)c(=O)[nH]c1=O` (some centres not stated), the Activity result in [1] is “Dose-dependent effect”; in assay [2], 2.15 ng/mL; in assay [3] it was 0.93 ng/mL; in assay [4] it was 0.13 ng/mL; in assay [5] it was 0.29 ng/mL; in assay [6], 0.28 ng/mL. Besides, the figures for the Activity in [7], in assay [9] and in assay [8] were 8.45 ng/mL, “Dose-dependent effect” and 97.2 ng/mL, respectively.

Source of the values: ChEMBL document CHEMBL1157912, “Impact of nature and length of linker incorporated in agonists on toll-like receptor 9-mediated immune responses” (J Med Chem, 2010).
